Tests used:
K562 = assay: Antiproliferative activity against human K562 cells after 72 hrs by MTT assay; type: functional, cell-based; settings: K562, 72 h
How it was run: (§1)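 Cells seeded at 4.5–5.0 · 10⁴ cells/ml/well in 24-well plates, then incubated with or without compounds added in DMSO. After 72 h, MTT in PBS pH 7.2 was added. Formazan was dissolved in DMSO and the plates centrifuged, then absorbance was read at 540 nm. % growth inhibition = (1 − treated/untreated absorbance) × 100.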

DNA [1] = assay: Ratio of Qmax for calf thymus DNA to Q50 for calf thymus DNA; type: nucleic-acid assay; settings: Bos taurus
How it was run: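 Efficiency index calculated as Qmax/Q50 from ethidium displacement titrations (Tris–HCl pH 7.4, 0.15 M NaCl). Compounds were added serially from DMSO stocks (DMSO ≤8%), and quenching was read at 584 nm with 546 nm excitation. Qmax is the maximum quenching; Q50 is the concentration for 50% quenching of bound ethidium.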

[2] = Antiproliferative activity against human C33 cells after 72 hrs by MTT assay; type: functional, cell-based; settings: C33, 72 h; how it was run: as §1
HeLa = assay: Antiproliferative activity against human HeLa cells after 72 hrs by MTT assay; type: functional, cell-based; how it was run: as §1
DNA [3] = assay: Displacement of ethidium bromide from calf thymus DNA; type: nucleic-acid assay; settings: Bos taurus
How it was run: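 Fluorescence quenching of the DNA–ethidium bromide complex in Tris–HCl pH 7.4 with 0.15 M NaCl and ethidium bromide. Emission read at 584 nm with excitation at 546 nm, corrected for dilution. Precipitation was monitored by 600 nm light scatter at 90°. Qmax is the maximum quenching; Q50 is the concentration giving 50% quenching. Means of three experiments, SD.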

SW480 = assay: Antiproliferative activity against human SW480 cells after 72 hrs by MTT assay; type: functional, cell-based; settings: SW480, 72 h; how it was run: as §1
SW-620 = assay: Antiproliferative activity against human SW620 cells after 72 hrs by MTT assay; type: functional, cell-based; settings: SW-620, 72 h; how it was run: as §1

| IC50 (K562) [µM] | Ratio (DNA [1]) | IC50 (HeLa) [µM] | Q50 (DNA [3]) [µM] | IC50 (SW480) [µM] | IC50 (SW-620) [µM] | SMILES | IC50 [2] [µM] |
| --- | --- | --- | --- | --- | --- | --- | --- |
| 22.2 | 1.79 | 25.3 | 3.71 | 66.7 | 26.6 | COc1cccc(Nc2c3ccccc3nc3sc(SC)nc23)c1 | 75.4 |
| 9.28 | 2.36 | 12.9 | 11.1 | 19.5 | 15.2 | CCN(CC)CCNc1nc2c(Cl)c3ccccc3nc2s1 | 9.35 |
| 7.85 | 4.87 | 13 | 9.44 | 28 | 16.9 | CCN(CC)CCNc1c2ccccc2nc2sc(SC)nc12 | 9.06 |
|  | 3.08 |  | 0.53 |  |  | CSc1nc2c(Nc3cccc(C(F)(F)F)c3)c3ccccc3nc2s1 | 59.7 |
|  | 0.84 | 124 | 2.19 | > 200 | 146 | CSc1nc2c(Nc3ccc(Cl)cc3)c3ccccc3nc2s1 | > 200 |
| > 200 |  | 152 |  | > 200 | 161 | CSc1nc2c(Nc3cccc([N+](=O)[O-])c3)c3ccccc3nc2s1 | > 200 |
| 8.01 | 0.68 | 7.75 | 11.5 | 28.7 | 43.8 | CSc1nc2c(Nc3cccc(C#N)c3)c3ccccc3nc2s1 | 15.1 |
|  |  |  |  |  |  | COc1cc(NS(C)(=O)=O)ccc1Nc1c2ccccc2nc2ccccc12 [AMSACRINE] | 8.8 |
|  | 0.46 |  | 52.5 |  |  | CCN(CC)CCNc1nc2c(Nc3ccccc3)c3ccccc3nc2s1 | 22.4 |
|  | 2 |  | 1.29 | 111 | 130 | CSc1nc2c(Nc3cccc(Cl)c3)c3ccccc3nc2s1 | 129 |
| 12.5 | 1.39 | 21.7 | 16.6 | 13.6 | 19.7 | CCN(CC)CCNC(=O)c1cccc(Nc2c3ccccc3nc3sc(SC)nc23)c1 | 19.9 |
| 85.3 | 0.82 | > 200 | 18.4 | > 200 | 154 | CSc1nc2c(Nc3cccc(NC(C)=O)c3)c3ccccc3nc2s1 | > 200 |
| 143 | 1.17 | 176 | 6.96 | > 200 | > 200 | CSc1nc2c(Nc3cccc(N)c3)c3ccccc3nc2s1 | 139 |
| 77.2 | 0.39 | > 200 | 9.48 | > 200 | 111 | COc1ccc(Nc2c3ccccc3nc3sc(SC)nc23)cc1 | > 200 |
| 173 | 2.15 | > 200 | 7.64 | 147 | 146 | CSc1nc2c(Nc3cccc(O)c3)c3ccccc3nc2s1 | 146 |
|  | 2.37 |  | 4.18 | 101 | 119 | CNc1cccc(Nc2c3ccccc3nc3sc(SC)nc23)c1 | 134 |
|  | 6.49 |  | 7.36 |  |  | Nc1cc(CO)cc(Nc2c3ccccc3nc3ccccc23)c1 |  |
| > 200 | 0.31 | > 200 | 13.6 | > 200 | > 200 | CSc1nc2c(Nc3ccccc3)c3ccccc3nc2s1 | 154 |
| 143 | 0.79 | > 200 | 22.6 | > 200 | 184 | CSc1nc2c(Nc3cc(N)cc(CO)c3)c3ccccc3nc2s1 | > 200 |
| 120 | 0.9 | 140 | 14.3 | > 200 | > 200 | CSc1nc2c(Nc3ccc(C#N)cc3)c3ccccc3nc2s1 | > 200 |

Reference: ChEMBL document CHEMBL1143126, “Synthesis, cytotoxic evaluation, and DNA binding of novel thiazolo[5,4-b]quinoline derivatives” (Bioorg Med Chem, 2008)
